From ChEMBL document CHEMBL4814002, “Synthesis, biological evaluation, and docking studies of novel pyrrolo[2,3-b]pyridine derivatives as both ectonucleotide pyrophosphatase/phosphodiesterase inhibitors and antiproliferative agents” (Eur J Med Chem, 2021)
Calls of active or inactive are those of the source. The calls are words filed in the database; no cut-off is given here.

Tests used:
MCF7 [1] = assay: Antiproliferative activity against human MCF7 cells assessed as reduction in cell growth at 100 uM incubated for 24 hrs by MTT assay relative to control; format: functional
[2] = biological target: T1, Ectonucleotide pyrophosphatase/phosphodiesterase family member 3 (Homo sapiens, UniProt O14638); assay: Inhibition of NPP3 (unknown origin) transfected in COS7 cells using pNP-TMP as substrate incubated for 35 mins by spectrophotometric method; format: cell-based
T1 sequence (O14638 whole entry): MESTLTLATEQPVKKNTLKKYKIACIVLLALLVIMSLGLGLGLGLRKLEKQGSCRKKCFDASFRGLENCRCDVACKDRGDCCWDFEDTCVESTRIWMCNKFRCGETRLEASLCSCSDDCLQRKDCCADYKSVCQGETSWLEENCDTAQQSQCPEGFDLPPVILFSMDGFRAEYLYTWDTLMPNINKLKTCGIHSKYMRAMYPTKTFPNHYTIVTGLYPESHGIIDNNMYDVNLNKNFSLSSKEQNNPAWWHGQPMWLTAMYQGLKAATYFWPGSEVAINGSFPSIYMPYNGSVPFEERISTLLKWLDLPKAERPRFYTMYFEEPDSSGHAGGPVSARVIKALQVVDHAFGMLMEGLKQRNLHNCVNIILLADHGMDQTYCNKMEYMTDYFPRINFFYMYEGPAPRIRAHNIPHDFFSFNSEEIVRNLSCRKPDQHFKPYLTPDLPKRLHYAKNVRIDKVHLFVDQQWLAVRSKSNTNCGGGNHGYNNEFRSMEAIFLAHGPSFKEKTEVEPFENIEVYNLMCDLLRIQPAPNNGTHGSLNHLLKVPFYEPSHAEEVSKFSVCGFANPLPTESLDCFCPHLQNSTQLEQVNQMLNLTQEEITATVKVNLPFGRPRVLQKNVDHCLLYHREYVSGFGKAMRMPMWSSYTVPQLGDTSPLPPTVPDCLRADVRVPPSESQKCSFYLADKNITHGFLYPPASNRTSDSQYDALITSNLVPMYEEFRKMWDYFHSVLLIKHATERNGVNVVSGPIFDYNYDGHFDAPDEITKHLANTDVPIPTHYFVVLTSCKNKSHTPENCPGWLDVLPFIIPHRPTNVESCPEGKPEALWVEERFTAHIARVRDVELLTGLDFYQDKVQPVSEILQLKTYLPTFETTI
Summary of the method: (§1)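 Human NPP1 or NPP3 expressed in COS-7 cells by plasmid/Lipofectamine transfection, harvested 48-72 h later. Membrane fractions prepared by sonication and 300 g centrifugation, stored with 7.5% glycerol; protein measured by Bradford. Assay buffer: 50 mM Tris-HCl, 5 mM MgCl2, 0.1 mM ZnCl2, pH 9.5. Triplicates ± S.E.M.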

[3] = biological target: T2, Ectonucleotide pyrophosphatase/phosphodiesterase family member 1 (Homo sapiens, UniProt P22413); assay: Inhibition of human NPP1 transfected in COS7 cells using pNP-TMP as substrate incubated for 35 mins; format: cell-based
T2 sequence (P22413 whole entry): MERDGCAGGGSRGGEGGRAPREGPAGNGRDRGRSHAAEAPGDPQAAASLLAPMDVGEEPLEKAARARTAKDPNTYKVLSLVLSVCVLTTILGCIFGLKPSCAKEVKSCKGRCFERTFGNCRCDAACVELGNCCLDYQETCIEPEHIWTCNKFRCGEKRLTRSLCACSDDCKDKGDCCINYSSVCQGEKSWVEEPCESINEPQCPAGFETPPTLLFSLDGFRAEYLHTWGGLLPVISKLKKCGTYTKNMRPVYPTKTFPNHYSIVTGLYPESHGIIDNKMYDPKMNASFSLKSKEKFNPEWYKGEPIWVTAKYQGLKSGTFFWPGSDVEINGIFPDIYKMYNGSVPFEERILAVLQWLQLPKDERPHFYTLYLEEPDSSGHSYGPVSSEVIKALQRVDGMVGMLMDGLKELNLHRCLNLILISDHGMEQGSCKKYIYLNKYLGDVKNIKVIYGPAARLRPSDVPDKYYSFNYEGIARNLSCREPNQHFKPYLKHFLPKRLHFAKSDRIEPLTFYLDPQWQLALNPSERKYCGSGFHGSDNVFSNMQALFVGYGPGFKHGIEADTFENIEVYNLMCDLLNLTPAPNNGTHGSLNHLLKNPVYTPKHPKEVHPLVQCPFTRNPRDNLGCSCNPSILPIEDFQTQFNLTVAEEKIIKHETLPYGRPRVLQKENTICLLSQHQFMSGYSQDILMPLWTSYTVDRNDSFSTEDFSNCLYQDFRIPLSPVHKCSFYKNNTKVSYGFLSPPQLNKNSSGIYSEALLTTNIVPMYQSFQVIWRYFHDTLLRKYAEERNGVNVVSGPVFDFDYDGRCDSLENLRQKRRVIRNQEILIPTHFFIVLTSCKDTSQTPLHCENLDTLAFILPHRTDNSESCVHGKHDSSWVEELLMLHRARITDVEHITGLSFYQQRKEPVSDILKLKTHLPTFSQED

MCF7 [4] = assay: Antiproliferative activity against human MCF7 cells assessed as reduction in cell growth at 10 uM incubated for 24 hrs by MTT assay relative to control; format: functional
Summary of the method: (§2)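 MTT assay. Cells seeded at 4 × 10^4 per well and incubated overnight. Treated 24 h; DMSO served as negative control and doxorubicin as positive control. MTT dye 0.5 mg/mL added for 2 h at 37 °C, formazan dissolved in DMSO, absorbance read at 570 nm. Single-concentration screen at 10; dose-dependent dilutions gave IC50. WI-38 fibroblasts grown in DMEM with 10% FBS and 1% penicillin/streptomycin. Triplicate means ± S.E.M.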

[5] = biological target: T1, Ectonucleotide pyrophosphatase/phosphodiesterase family member 3; assay: Inhibition of human NPP3 transfected in COS7 cells using pNP-TMP as substrate incubated for 35 mins; format: cell-based
HT-29 [6] = assay: Antiproliferative activity against human HT-29 cells assessed as reduction in cell growth at 10 uM incubated for 24 hrs by MTT assay relative to control; format: functional; summary of the method: as §2
[7] = biological target: T3, Ectonucleotide pyrophosphatase/phosphodiesterase family member 1 (Homo sapiens) (UniProt P22413); assay: Inhibition of human NPP1 transfected in COS7 cells at 100 uM using pNP-TMP as substrate incubated for 35 mins relative to control; format: cell-based; summary of the method: as §1
T3 sequence (whole entry): T2 sequence (P22413 whole entry)

[8] = Toxicity in BALB/c mouse assessed as glucose level at 10 mg/kg, ip measured at 120 mins (reference value: 106 to 141 mg/dl); settings: in vivo
[9] = Toxicity in BALB/c mouse assessed as glucose level at 20 mg/kg, ip measured at 90 mins (reference value: 106 to 141 mg/dl); settings: in vivo
WI-38 = assay: Cytotoxicity against human WI-38 cells assessed as reduction in cell growth incubated for 24 hrs by MTT assay; format: cell-based; settings: WI-38, 24 h; summary of the method: as §2
[10] = Toxicity in BALB/c mouse assessed as glucose level at 10 mg/kg, ip measured at 90 mins (reference value: 106 to 141 mg/dl); settings: in vivo
HT-29 [11] = assay: Antiproliferative activity against human HT-29 cells assessed as reduction in cell growth incubated for 24 hrs by MTT assay; format: functional, cell-based; settings: HT-29, 24 h
Summary of the method: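 HT-29 colon cancer cells seeded per well and incubated overnight, then exposed for 24 h to serial dilutions of compound (10 mM DMSO stock diluted in medium), with doxorubicin and DMSO controls. MTT (0.5 mg/mL) added for 2 h at 37 °C, formazan dissolved in DMSO, absorbance read at 570 nm. IC50 from triplicate assays, mean ± S.E.M.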

[12] = Toxicity in BALB/c mouse assessed as glucose level at 10 mg/kg, ip measured at 30 mins (reference value: 106 to 141 mg/dl); settings: in vivo
[13] = Toxicity in BALB/c mouse assessed as glucose level at 20 mg/kg, ip measured at 120 mins (reference value: 106 to 141 mg/dl); settings: in vivo
[14] = Toxicity in BALB/c mouse assessed as glucose level at 20 mg/kg, ip measured at 30 mins (reference value: 106 to 141 mg/dl); settings: in vivo
[15] = Toxicity in BALB/c mouse assessed as glucose level at 10 mg/kg, ip measured at 60 mins (reference value: 106 to 141 mg/dl); settings: in vivo
[16] = Toxicity in BALB/c mouse assessed as glucose level at 20 mg/kg, ip measured at 0 hrs (reference value: 106 to 141 mg/dl); format: organism-based; settings: in vivo
Summary of the method: (§3)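 Male BALB/c mice weighing 30-35 g, five per group. Given i.p. at 10 or 20 mg/kg in (2-hydroxypropyl)-β-cyclodextrin solution. Control group received vehicle alone. Blood glucose (mg/dL) measured at 0, 30, 60, 90 and 120 min after injection.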

[17] = Toxicity in BALB/c mouse assessed as glucose level at 10 mg/kg, ip measured at 0 hrs (reference value: 106 to 141 mg/dl); format: organism-based; settings: in vivo; summary of the method: as §3
[18] = Toxicity in BALB/c mouse assessed as glucose level at 20 mg/kg, ip measured at 60 mins (reference value: 106 to 141 mg/dl); settings: in vivo
[19] = biological target: T4, Ectonucleotide pyrophosphatase/phosphodiesterase family member 3 (Homo sapiens) (UniProt O14638); assay: Inhibition of human NPP3 transfected in COS7 cells at 100 uM using pNP-TMP as substrate incubated for 35 mins relative to control; format: cell-based; summary of the method: as §1
T4 sequence (whole entry): T1 sequence (O14638 whole entry)

[20] = biological target: T2, Ectonucleotide pyrophosphatase/phosphodiesterase family member 1; assay: Inhibition of NPP1 (unknown origin) transfected in COS7 cells using pNP-TMP as substrate incubated for 35 mins by spectrophotometric method; format: cell-based; summary of the method: as §1
MCF7 [21] = assay: Antiproliferative activity against human MCF7 cells assessed as reduction in cell growth incubated for 24 hrs by MTT assay; format: functional, cell-based; settings: MCF7, 24 h; summary of the method: as §2
[22] = biological target: T3, Ectonucleotide pyrophosphatase/phosphodiesterase family member 1 (Homo sapiens); assay: Non-competitive inhibition of human NPP1 transfected in COS7 cells at 0.5 to 1.5 uM using pNP-TMP as substrate incubated for 35 mins by Lineweaver-Burk plot analysis; format: cell-based; settings: dose 0.5-1.5 µM
Summary of the method: (§4)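 Kinetics with pNP-TMP at 0.0, 1.25, 2.50, 5.0, 7.5 and 10.0 mM in Tris-HCl 50 mM, MgCl2 5 mM, ZnCl2 0.1 mM, pH 9.5. Incubated at 37 °C and read over 35 min at 5-min intervals. Enzyme from transfected COS-7 membrane fractions.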

[23] = biological target: T4, Ectonucleotide pyrophosphatase/phosphodiesterase family member 3 (Homo sapiens); assay: Competitive inhibition of human NPP3 transfected in COS7 cells at 0.1 to 1 uM using pNP-TMP as substrate incubated for 35 mins by Lineweaver-Burk plot analysis; format: cell-based; settings: dose 0.1-1 µM; summary of the method: as §4

IC50 [3] [µM] | IC50 [5] [µM] | Structure (SMILES) | inhibition at 10 µM (MCF7 [4]) [%] | inhibition at 10 µM (HT-29 [6]) [%] | further results
 |  | Oc1ccc(-c2nn(-c3cccc(NC(=S)Nc4ccccc4)c3)cc2-c2ccncc2)cc1Cl |  |  | inhibition at 100 µM (MCF7 [1]): 35.6%; IC50 [2]: 0.21 µM
1.08 | 26.1 | O=C(NS(=O)(=O)c1ccccc1)n1ccc2c(Cl)ccnc21 | 3.32 | 47.6 | 
 | 3.72 | Cc1ccc(S(=O)(=O)NC(=O)n2ccc3cccnc32)cc1 | 20.3 | 33.4 | inhibition [7]: 47.9%
1.15 | 2.13 | O=C(NS(=O)(=O)c1cccc([N+](=O)[O-])c1)n1ccc2cc(Br)cnc21 | 43 | 58.5 | 
1.55 | 0.59 | Cc1ccc(S(=O)(=O)NC(=O)n2ccc3cc(Br)cnc32)cc1 | 28 | 82.4 | Activity [8]: 121 mg/dL; Activity [9]: 128 mg/dL; IC50 (WI-38): 18.4 µM; Activity [10]: 124 mg/dL; IC50 (HT-29 [11]): 1.58 µM; Activity [12]: 103 mg/dL; Activity [13]: 121 mg/dL; Activity [14]: 113 mg/dL; Activity [15]: 122 mg/dL; Activity [16]: 114 mg/dL; Activity [17]: 108 mg/dL; Activity [18]: 114 mg/dL
4.5 |  | O=C(NS(=O)(=O)c1ccccc1)n1ccc2cccnc21 | 18.9 | 23.6 | inhibition [19]: 37.5%
 |  | COc1cccc2c1C(=O)c1c(O)c3c(c(O)c1C2=O)C[C@@](O)(C(=O)CO)C[C@@H]3O[C@H]1C[C@H](N)[C@H](O)[C@H](C)O1 [DOXORUBICIN] | 96.8 | 94.3 | IC50 (WI-38): 1.96 µM; IC50 (HT-29 [11]): 1.4 µM
 |  | O=C(NS(=O)(=O)c1ccc2ccccc2c1)n1ccc2cccnc21 | 1.9 | 16.2 | inhibition [7]: 48.6%; inhibition [19]: 44.1%
3.29 | 1.31 | O=C(NS(=O)(=O)c1ccc2ccccc2c1)n1ccc2c(Cl)ccnc21 | 28.6 | 58.2 | 
 |  | COc1ccc(-c2nn(-c3cccc(NS(=O)(=O)c4ccc(C)cc4)c3)cc2-c2ccncc2)cc1Cl |  |  | inhibition at 100 µM (MCF7 [1]): 40.3%; IC50 [20]: 0.18 µM
8.3 | 2.01 | O=C(NS(=O)(=O)c1ccccc1)n1ccc2cc(Br)cnc21 | 16.8 | 14.6 | 
0.8 | 1.17 | O=C(NS(=O)(=O)c1cccc([N+](=O)[O-])c1)n1ccc2cccnc21 | 70.7 | 18.9 | IC50 (WI-38): > 20 µM; IC50 (MCF7 [21]): 4.7 µM; inhibition [22]: Active
 |  | Cc1ccc(S(=O)(=O)NC(=O)n2ccc3c(N(C)C)ccnc32)cc1 | 5.6 | 21.4 | inhibition [7]: 41.5%; inhibition [19]: 45.7%
10.4 | 0.88 | O=C(NS(=O)(=O)c1ccc(Cl)cc1)n1ccc2cccnc21 | 33.5 | 54.4 | 
2.77 | 0.55 | CN(C)c1ccnc2c1ccn2C(=O)NS(=O)(=O)c1ccccc1 | 26.9 | 17.6 | inhibition [23]: Active
178 | 25.3 | O=C(NS(=O)(=O)c1ccc2ccccc2c1)n1ccc2cc(Br)cnc21 | 28.8 | 60.1 | 
